High-throughput results: PubChem, several laboratories
Compounds with a hit are over-represented: about 2% of the library has one in this group of screens.
Lipid droplet – hepatic lipid droplet formation modulation; AML12 mouse hepatocytes, oleate lipid droplets, BODIPY imaging; inhibition, % at 6.5 µM; 240,000 tested, 0.4% active;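 active means lipid droplet intensity inhibited by at least 50%, with more than 500 cells counted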
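Technique: fluorescence imaging, 20x objective, two fields per well / Assay system: AML12 hepatocytes (mouse) / Measure: % inhibition of lipid droplet signal / Doses: 6.5 µM single-point dosing / Incubation: overnight exposure / Reagent: 100 µM oleic acid challenge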
RBBP9 inhibitor – blocks human serine hydrolase RBBP9; O75884; recombinant RBBP9, FP-Rh probe fluorescence polarization; inhibition, % at 7.94 µM; 220,000 tested, 0.2% active; AID 1515;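 active means inhibition above the campaign mean of all tested compounds plus 3 SD, cut at about 14% in these data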;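 further: plate controls were DMSO wells with RBBP9 for no effect and wells lacking RBBP9 protein for full effect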
Target sequence (O75884 whole entry, looked up): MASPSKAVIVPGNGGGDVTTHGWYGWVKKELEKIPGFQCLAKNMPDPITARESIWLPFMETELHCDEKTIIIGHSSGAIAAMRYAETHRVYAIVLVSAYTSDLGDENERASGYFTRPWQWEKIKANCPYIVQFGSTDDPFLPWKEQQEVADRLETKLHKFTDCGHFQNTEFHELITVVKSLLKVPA
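Measured by: FP readout at 525/598 nm; material: recombinant human RBBP9; also added: Serine-hydrolase probe FP-Rh, 375 nM pre-mixing; medium: Tris buffer pH 8.0, NaCl, Pluronic; replication: one well per compound; doses: one concentration, 7.94 µM nominal, 0.794% DMSO; timing: preincubation 30 min plus labeling 45 min at 25 °C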
zVAD death inh – blocks zVAD induced death of L929 cells; AID 1377; viability rescue, % at 10 µM; 220,000 tested, 0.38% active; L929 zVAD necroptosis rescue, ATP luminescence, 24 h; with zVAD 60 µM;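 active means activation, scaled between plate controls, above about 75%, limit read from the data; inactive means activation under that limit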;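 further: 0% = zVAD with DMSO and 100% = DMSO alone without zVAD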
TbHK1 inh – blocks Trypanosoma brucei hexokinase 1 activity; recombinant TbHK1, G6PDH-coupled NADH A340; inhibition, % at 10 µM; 220,000 tested, 0.11% active;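 active means inhibition of 50% or more in the single-dose primary screen; inactive means inhibition below 50%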
PfM18AAP inh-1 – PfM18AAP enzyme inhibition. recombinant PfM18AAP, H-Glu-NHMec fluorogenic cleavage. AID 1822. inhibition, % at 7.35 µM. 290,000 tested, 1.2% active;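 active means inhibition above the campaign mean inhibition over all tested compounds plus 3 SD, cut at about 28% in these data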;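 further: 0% = plate median of test compound wells and 100% = 2 mM ZnCl2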
TNF necrop inh – TNF-alpha cell death inhibition in Jurkat FADD-/- cells; AID 463075; Jurkat FADD-/- TNF necroptosis rescue, ATP luminescence, 24 h; 0 = TNF only, 100 = no-TNF cells; 220,000 tested, 0.068% active; activation (protection from cell death), % at 10 µM;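 active means activation, meaning protection from cell death, of at least 50% relative to plate controls; inactive means activation below 50%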;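 further: necroptosis triggered by 40 ng/mL TNF-alpha added together with compound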
PfM18AAP inh-2 – confirmation of Plasmodium falciparum M18 aspartyl aminopeptidase inhibitors; recombinant PfM18AAP, H-Glu-NHMec fluorogenic cleavage; shares compounds with PfM18AAP inh-1; 2,400 tested, 28% active; AID 2170; inhibition, % at 7.35 µM;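 active means mean inhibition over replicate wells above the hit cutoff set for the earlier primary screen, cut at about 29% in these data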;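 further: 0% = median of test compound wells and 100% = 2 mM ZnCl2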
CTSL1 confirm – Cathepsin L (human) inhibition, confirmation. shares compounds with PfM18AAP inh-1. 2,400 tested, under 10 active. AID 2178. purified cathepsin L1, Z-Leu-Arg-MCA fluorescence. inhibition, % at 5.96 µM;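 active means average inhibition across replicates above the hit cutoff set in the earlier primary screen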;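 further: 0% = median of test compound wells and 100% = Z-Phe-Ala-diazomethylketone 1 µM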
Target sequence (P07711 whole entry, looked up): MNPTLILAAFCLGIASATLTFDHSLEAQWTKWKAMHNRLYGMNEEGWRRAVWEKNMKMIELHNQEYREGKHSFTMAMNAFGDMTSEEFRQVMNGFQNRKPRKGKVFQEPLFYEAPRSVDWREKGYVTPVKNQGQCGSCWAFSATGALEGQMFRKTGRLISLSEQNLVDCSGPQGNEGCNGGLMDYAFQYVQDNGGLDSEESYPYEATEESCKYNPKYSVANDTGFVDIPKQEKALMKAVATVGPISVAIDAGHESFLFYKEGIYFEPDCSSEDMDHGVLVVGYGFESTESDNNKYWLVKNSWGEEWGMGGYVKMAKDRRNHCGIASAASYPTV
The depositor's hits bear a star; / = no result shown.

SMILES | Lipid droplet | RBBP9 inhibitor | zVAD death inh | TbHK1 inh | PfM18AAP inh-1 | TNF necrop inh | PfM18AAP inh-2 | CTSL1 confirm
CCCCOC(=O)Nc1sc2c(c1C(=O)OC)CCC2 | / | -8 | 2 | -5 | -7 | 1 | / | /
COc1ccc(-n2c(Cn3nc(C(F)(F)F)cc3C)n[nH]c2=S)cc1 | -3 | 2 | 1 | 0 | 32* | 1 | -17 | -3
COc1ccc(Nc2nc3c([nH]2)c(=O)[nH]c(=O)n3C)cc1 | 14 | 0 | 2 | 1 | 35* | -2 | 12 | 1
Cc1cc(C)nc(NNC(=O)c2ccccc2O)n1 | -1 | -2 | 1 | -12 | 43* | 1 | 24 | -8
C/C=C/c1ccc(OC(C)=O)c(OC)c1 | -25 | -10 | 2 | -10 | -9 | 4 | / | /
Cc1cc(C)cc(Nc2ccc(C(=O)O)cc2N)c1 | -3 | 6 | 1 | 4 | 41* | 1 | -21 | -3
NS(=O)(=O)c1ccc(NC(=S)NNC(=O)c2ccc(Br)o2)cc1 | -1 | / | / | / | 33* | / | -2 | -1
C/C(=C/c1oc2ccc(O)cc2c1[N+](=O)[O-])N(C)C | -2 | -5 | -1 | -5 | 37* | -4 | -23 | 8
COc1cc(O)ccc1C=O | 18 | -1 | 0 | -57 | 3 | -1 | / | /
CCn1c(CSc2nc3ccccc3[nH]2)nc2cc(C(=O)O)ccc21 | 6 | 0 | 0 | -8 | -2 | 1 | / | /
O=c1[nH]c2ccccc2c(O)c1-[n+]1ccccc1 | 13 | -6 | 1 | -8 | 1 | 3 | / | /
O=C(CN1CCCCCC1)Nc1ccc(Cl)cn1 | -2 | / | / | / | 16 | / | / | /
CCn1c(O)c(/C=N/n2cnnc2)sc1=S | / | -10 | 0 | 2 | 59* | 0 | 57* | 2
CC(Sc1ccc(S(=O)(=O)N2CCOCC2)cc1[N+](=O)[O-])C(=O)O (stereo unspecified) | 14 | -5 | 0 | -7 | 33* | 1 | -34 | -7
CC1SC(=S)N(c2ccc(N(C)C)cc2)C1=O (stereo unspecified) | 5 | / | / | / | 33* | / | 10 | -1
C/C(O)=C(/C#N)c1nc2ccccc2[nH]1 | / | -3 | 1 | 0 | 2 | 2 | / | /
O=C1C2C3C=CC(CC3)C2C(=O)N1c1ccccc1[N+](=O)[O-] (stereo unspecified) | -7 | -9 | -2 | 10 | -3 | 0 | / | /
CCOc1cccc2sc(NC(=O)CC)nc12 | 24 | -6 | 0 | -3 | 6 | 12 | / | /
COc1cccc(/C=N/Nc2nn3cnnc3c3ccccc23)c1 | -29 | -7 | -1 | -38 | 40* | -13 | -46 | 5
CN1CCN(NC(=O)CN2C(=O)S/C(=C\c3c(Cl)cccc3Cl)C2=O)CC1 | -5 | -3 | 20 | 2 | 42* | 1 | -30 | 0
N#Cc1c(/N=C/C=C/c2ccccc2)sc2c1CCCC2 | / | -2 | 1 | -5 | 35* | -2 | -35 | 3
Cc1ccc(NC(=S)Nn2cnnc2)c(C)c1 | 1 | / | / | / | 72* | / | 65* | 0
Cc1nnc(N/N=C/c2ccc(-c3ccc(Br)cc3)o2)n1N | -13 | -4 | 29 | -35 | 51* | -2 | 3 | 2
COC(=O)Cc1sc(-c2ccccn2)nc1-c1ccccc1 | 11 | -5 | 3 | -8 | 33* | -2 | 24 | 0
CCCc1nnc(NC(=O)CCC(=O)N2CCN(Cc3cc(Cl)ccc3OC)CC2)s1 | -65 | / | / | / | 7 | / | / | /
SMILES | Lipid droplet | RBBP9 inhibitor | zVAD death inh | TbHK1 inh | PfM18AAP inh-1 | TNF necrop inh | PfM18AAP inh-2 | CTSL1 confirm
CCOC(=O)NC1(NC2CCCCC2)Oc2ccccc2O1 | / | -1 | 1 | 5 | 55* | -10 | 35* | 0
CCNC(=O)/C(=C/c1ccco1)NC(=O)/C=C/c1ccccc1 | / | -11 | 0 | -26 | -2 | -4 | / | /
O=[N+]([O-])c1cc(Cl)ccc1N1CCCC1 | 6 | -9 | 2 | -3 | 4 | 0 | / | /
O=C(Nc1ncn[nH]1)c1ccc([N+](=O)[O-])cc1[N+](=O)[O-] | / | -3 | 0 | -7 | 44* | 0 | 34* | 1
CCCn1nc(C(=O)Oc2ccc3c(C)cc(=O)oc3c2)c2ccccc2c1=O | -1 | -2 | -1 | -7 | 0 | 0 | / | /
CC1=CC(C)(C)N(C(=O)CSc2ncn[nH]2)c2ccc(C)cc21 | 9 | -3 | 1 | -4 | 56* | -2 | -31 | 4
CNc1c([N+](=O)[O-])cnn1-c1ccc(Cl)cc1 | / | 2 | 0 | -10 | 0 | -2 | / | /
CCOC(=O)c1c(CN(C)C)n(-c2ccc(C)cc2)c2cc(Br)c(O)cc12 | 2 | 3 | 0 | 0 | 38* | -2 | -38 | 3
CCC(NC(=O)Nc1ccc(O)cc1)(C(F)(F)F)C(F)(F)F | / | 24* | 0 | 0 | 39* | -1 | -88 | -1
O=C(NCc1ccco1)c1cc(-c2ccccc2)c(N2CCOCC2)s1 | / | -2 | 0 | -7 | 7 | -3 | / | /
Cc1ccc(C(=O)N/N=C\c2ccc([N+](=O)[O-])o2)cn1 | 14 | 7 | 6 | -45 | 34* | -11 | -45 | 6
Cc1ccc2nc(Cc3ccc(N)cc3)[nH]c2c1 | / | 0 | 0 | 0 | -1 | 27 | / | /
Cc1ccc(-n2c(N)c(C(N)=O)sc2=S)c(C)c1 | / | -3 | 25 | -32 | 39* | 0 | 8 | 5
Oc1ccc(/C=N/N(Cc2ccccc2)c2ccccc2)c(O)c1O | -5 | -11 | -2 | 11 | 50* | 0 | -19 | -2
NC(=O)CSc1nc(-c2ccccc2)nc2c1CCCC2 | 0 | -6 | 2 | 5 | 0 | 0 | / | /
CC/C(=C/c1sc2ccccc2[n+]1CC)SC | -27 | 1 | 0 | -17 | 46* | -6 | -32 | 5
Cn1cc(P(=S)(N2CCOCC2)N2CCOCC2)cc1P(=O)(N1CCOCC1)N1CCOCC1 | 4 | -4 | 1 | -1 | 23 | 0 | / | /
O=S1(=O)N=C(Nc2nncs2)c2ccccc21 | 9 | -3 | -1 | -43 | 41* | 0 | 51* | 0
O=C(NNC(=O)c1cccnc1)c1ccncc1 | -11 | / | / | / | -1 | / | / | /
C=CCn1c(C)cc(C2=NNC(=NCc3ccccc3)SC2)c1C | -14 | 3 | 6 | -9 | -1 | 1 | / | /
